miR-122 sensor: blocks miR-122 activity in Huh7 sensor cells; actives 0.3% (n = 340,000); activation (reporter increase), % at 12.5 µM; Huh7 miR-122 Renilla luciferase sensor, 48 h; neutral wells = 0, positive control = 100; AID 602342;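 active = mean replicate activation score at least 90 and every replicate individually at or above 90; inconclusive = only one of the two criteria met; inactive = neither criterion met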;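 note: higher luciferase means less miR-122 activity so hits act as miR-122 inhibitors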
Cneo AK release: Cryptococcus neoformans lysis via adenylate kinase release; actives 0.2% (n = 360,000); C. neoformans lysis, adenylate kinase release luminescence, 4 h; normalised: neutral wells 0, clomiphene wells 100; lysis activity, % at 15 µM;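 active = mean lysis activity across replicates of at least 80%, whatever share of replicates individually reach that level; inactive = mean lysis activity below 80%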
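Schedule: static 4 h at 37 °C with compound, 1 h detection; system: C. neoformans cells; benchmarks: Clomiphene as positive control; buffer or medium: fresh YPD medium; measure: luminescence rise reflecting yeast cell lysis; measured by: luminescent adenylate kinase detection reagent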
DENV2 CPE rescue: inhibitors of DENV2 cytopathic effect. DENV2-infected cells, cytopathic effect rescue, plate reader. CPE inhibition, % at 9.99 µM. actives 1.7% (n = 350,000). AID 651640; in the data active = CPE inhibition above about 20%, passing the limit was not always enough; inconclusive = no clear call, values can overlap the other calls; tested in BHK-21 cells
E-selectin induc: induces E-selectin expression in human endothelial cells. P16581. HUVEC E-selectin immunofluorescence imaging; normalized: neutral wells 0, TNF-alpha wells 100. activation, % at 7.58 µM. actives 0.37% (n = 260,000). AID 686992;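 active = mean E-selectin-positive cell signal at least 10% of the positive control, reached in at least 60% of replicates, without over 20% cell loss; inconclusive = no rule given, readout overlaps actives, possibly toxicity-flagged; inactive = the rest, including those meeting only one limit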
Target sequence (P16581 whole entry, looked up): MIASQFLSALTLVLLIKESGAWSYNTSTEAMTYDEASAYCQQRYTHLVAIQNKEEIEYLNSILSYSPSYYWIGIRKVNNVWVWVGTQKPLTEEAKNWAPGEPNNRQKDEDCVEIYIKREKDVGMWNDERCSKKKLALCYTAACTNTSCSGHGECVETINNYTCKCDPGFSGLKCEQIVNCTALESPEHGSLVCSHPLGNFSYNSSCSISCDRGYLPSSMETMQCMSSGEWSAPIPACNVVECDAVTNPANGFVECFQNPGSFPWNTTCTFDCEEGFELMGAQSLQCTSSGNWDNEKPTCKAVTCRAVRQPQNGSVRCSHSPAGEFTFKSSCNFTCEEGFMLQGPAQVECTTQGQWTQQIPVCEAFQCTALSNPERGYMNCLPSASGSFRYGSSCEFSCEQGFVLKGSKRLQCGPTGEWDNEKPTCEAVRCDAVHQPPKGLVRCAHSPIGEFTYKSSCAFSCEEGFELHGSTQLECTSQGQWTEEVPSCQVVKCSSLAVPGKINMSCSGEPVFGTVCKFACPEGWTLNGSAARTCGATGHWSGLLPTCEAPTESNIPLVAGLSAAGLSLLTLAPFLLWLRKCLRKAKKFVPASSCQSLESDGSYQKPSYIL
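Material: HUVEC primary endothelial cells; Amount: 3,000 cells per well; Dosing: single concentration; Medium: EGM-2 growth medium on 0.1% gelatin-coated wells; Read-out basis: percent E-selectin-positive cells; Signal: immunofluorescence imaging; Control set: TNF-alpha, DMSO.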
rRNA inh HTS: inhibitors of bacterial rRNA selective over humanized ribosomes. E. coli WT GFP vs humanized-ribosome RFP mutants, fluorescence, 24 h; stronger effect = lower value; DMSO median 0, no signal -100. GFP signal change (wild-type ribosome), % (no concentration beside the values). actives 1.6% (n = 350,000);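 active = significant combined selectivity score with lowered wild-type GFP, culture density cut under 30%, mutant RFP and density less affected; inactive = any of these conditions unmet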
AID977621: growth inhibition of wild-type GFP E. coli, dose response, H69 mutant RFP, cherry-pick. shares compounds with rRNA inh HTS. E. coli wild-type GFP strain growth, fluorescence, 24 h. activity change, negative = inhibition at 50 µM. 1,900 tested, under 10 active. AID 977621;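 active = Wild-type ribosome reporter drop at least double the humanized mutant ribosome reporter drop, growth loss under a set limit; inconclusive = no clear call, values can overlap the other calls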;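 note: wild-type GFP and H69 mutant RFP strains grown together 50/50 in each well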
AID977628: growth of wild-type and h24-humanized E. coli strains – h24 mutant RFP vs wild-type GFP, cherry-pick, dose response | AID 977628 | E. coli WT GFP strain growth, fluorescence, 24 h | shares compounds with rRNA inh HTS | 1,900 tested, under 10 active | activity change, negative = inhibition at 50 µM;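 active = compound lowering the normal-ribosome reporter at least twice as much as the humanized-ribosome reporter, growth loss under a set limit; inconclusive = no clear call, values can overlap the other calls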;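 note: wild-type GFP and h24 humanized RFP strains co-cultured 1 to 1 per well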
A number is an active result; i = inactive; ? = inconclusive; nt = no result given; ! = not active in a repeat. Sampled rows, rich in hits. Any-hit rate of the full collection: about 3.1%.

SMILES	miR-122 sensor	Cneo AK release	DENV2 CPE rescue	E-selectin induc	rRNA inh HTS	AID977621	AID977628
CCc1ccc(CN2CCCC(CNS(=O)(=O)c3ccc(OC)cc3)C2)cc1 (stereo not drawn)	nt	nt	nt	nt	-21.8	i	?
O=C(NC1CCCCC1)C(c1cccc2ccccc12)n1c(=O)c(-c2ccco2)nc2ccccc21 (stereo not drawn)	nt	nt	i	i	-23.2	i	i
CCc1cccc(CC)c1NC(=O)Cn1c(-c2ccc(F)cc2)noc1=O	i	nt	i	i	-16.6	i	i
Cc1cc(C)n(CC(O)COc2ccc3ccccc3c2)n1 (stereo not drawn)	nt	nt	i	i	-28.9	i	nt
CCN1[C@@H]2c3ccc(-c4cccc(F)c4)c(=O)n3C[C@@H]2[C@@H](CO)[C@@H]1C(=O)OC	nt	nt	i	i	i	nt	nt
Cc1ccc(-c2c(C(=O)O)c(C(=O)O)c3n2CCC3)cc1	nt	nt	nt	i	i	nt	nt
COCCCNC(=O)N1c2ccccc2Sc2ccccc21	i	i	i	nt	i	nt	nt
CCOC(=O)c1cccc(OS(=O)(=O)Cc2ccccc2)c1	i	i	i	i	-26	i	nt
C[C@H](CO)N1C[C@H](C)[C@H](CN(C)C(=O)Cc2cccnc2)Oc2ncc(/C=C/c3ccccc3)cc2C1=O	i	i	i	i	i	nt	nt
CN1C(=O)c2cc(NC(=O)NCc3ccccc3)ccc2OC[C@H]2O[C@H](CC(=O)NCC3CCCCC3)CC[C@@H]21	i	i	i	i	i	nt	nt
CCC(=O)Nc1nc2c(OC)ccc(OC)c2s1	i	i	i	i	-20.6	i	nt
CC(NC(=O)c1c(N)[nH]c(C(=O)c2ccccc2)c1-c1ccccc1Br)c1cccc2ccccc12 (stereo not drawn)	nt	nt	i	i	-26	i	i
COc1ccccc1CNC(=O)CSc1ccc(C)cc1	nt	nt	i	nt	-16	i	nt
Cc1nc2ccccn2c1C(=O)Nc1ccc(Cl)cc1	nt	nt	i	i	-18	i	i
N#Cc1nc(COc2cccc(Cl)c2)oc1N1CCCC1	i	i	i	i	-32.5	i	i
C[C@H](CO)N1C[C@H](C)[C@H](CN(C)Cc2ccc(Cl)c(Cl)c2)OCCCC[C@H](C)Oc2ccc(NC(=O)Nc3ccccc3)cc2C1=O	i	i	i	nt	i	nt	nt
Cc1cccc(NCC(=O)N/N=C/c2cccc(Br)c2)c1	nt	nt	i	i	i	nt	nt
CC(C)NC(=O)Nc1cccc2c1O[C@H](CN(C)C(=O)OC(C)(C)C)[C@@H](C)CN(C)C2=O	nt	nt	nt	nt	i	nt	nt
CCOC(=O)c1sc(CS(=O)(=O)c2ccc(Cl)cc2)nc1C	nt	nt	i	nt	i	nt	nt
CC1CCN(C(=O)COC(=O)c2ccccc2NC(=O)c2ccco2)CC1	nt	nt	nt	nt	-32	i	i
CC1CCCCN1C(=O)C1CCCN(S(=O)(=O)c2cccc3nsnc23)C1 (stereo not drawn)	i	i	i	nt	-20.2	i	?
CCC(=O)N1CCCCN2[C@H](CO)[C@@H](c3ccc(C#Cc4cccnc4)cc3)[C@H]2C1	i	i	i	i	i	nt	nt
O=C(Nc1ccccc1Br)c1c(F)cccc1Cl	i	i	i	i	i	nt	nt
NC(=O)c1sc2nnc(-c3ccccc3)c(-c3ccccc3)c2c1N	i	i	i	i	-28.6	nt	i
CS(=O)(=O)c1ccc(Cl)c(NC(=O)CSc2nncn2-c2ccccc2)c1	i	i	i	nt	-22	i	i
SMILES	miR-122 sensor	Cneo AK release	DENV2 CPE rescue	E-selectin induc	rRNA inh HTS	AID977621	AID977628
C[C@H](CO)N1C[C@H](C)[C@@H](CN(C)S(=O)(=O)c2ccc(Cl)cc2)Oc2ccc(NS(=O)(=O)c3cn(C)cn3)cc2CC1=O	i	i	i	i	i	nt	nt
CN(C)c1ccc2c(c1)[C@H]1C[C@H](CC(=O)NCc3ccc(-c4ccccc4)cc3)O[C@@H](CO)[C@H]1O2	i	i	i	i	i	nt	nt
CCc1ccc(OCC(=O)NCc2ccco2)c(Br)c1	i	i	i	nt	-21.2	i	nt
COC(=O)CN1C(=S)N(c2ccc(F)cc2)C(=O)C1CC(=O)Nc1ccc(OC)cc1 (stereo not drawn)	i	i	i	i	-22	nt	i
O=C(NC[C@H]1CC[C@@H]2[C@@H](CN2Cc2cccc(Cl)c2)O1)C1CC1	nt	nt	i	nt	nt	nt	nt
O=C(Nc1ccc(F)cc1)N1CC(=O)N2[C@H](CO)[C@H](c3ccc(-c4ccccc4)cc3)[C@H]2C1	nt	nt	i	i	i	nt	nt
CCNC(=S)N1CCn2c(nc3ccccc32)C1	i	nt	nt	nt	nt	nt	nt
COc1cccc(-c2ccc([C@H]3[C@H](CO)N4C(=O)CN(C(=O)C5CCC5)C[C@@H]34)cc2)c1	nt	nt	i	i	i	nt	nt
CCn1c(C)nnc1SCC(=O)Nc1ccc(N2CCOCC2)cc1	nt	i	i	i	i	nt	nt
CN(c1ccccc1)S(=O)(=O)c1cccc(NC(=O)CCNC(=O)c2ccc([N+](=O)[O-])cc2)c1	i	i	i	i	-16.7	i	?
COCCNC(=O)COc1coc(CN2CCN(Cc3ccccc3)CC2)cc1=O	i	i	i	i	i	nt	nt
Cc1ccc(OC(=O)N(C)C[C@@H]2OCc3cn(nn3)CCCC(=O)N([C@H](C)CO)C[C@@H]2C)cc1	i	nt	nt	i	i	nt	nt
O=C(Cc1cccnc1)N1CC(=O)N2[C@H](C1)[C@H](c1ccc(C3=CCCCC3)cc1)[C@@H]2CO	nt	nt	i	i	i	nt	nt
O=C(NCCN1CCC(n2c(=O)[nH]c3ccccc32)CC1)c1cccnc1	nt	nt	i	i	i	nt	nt
COC(=O)CC1COc2ccccc2N1C(=O)c1ccc(Br)cc1 (stereo not drawn)	i	i	i	i	-25	i	i
CC(C)c1ccc2oc(=O)cc(CN3CCN(c4ccccc4)CC3)c2c1	i	i	nt	nt	nt	nt	nt
COc1ccccc1CNC(=O)CN1C(=O)NC(c2ccccc2)(c2ccccc2)C1=O	i	nt	i	i	-16	i	nt
CC(C)N1CC2(CC(c3ccccc3C(F)(F)F)=NO2)CN1C(=O)c1ccco1 (stereo not drawn)	i	nt	i	i	-20.5	nt	?
CCc1nnc(NS(=O)(=O)c2ccc(NC(=S)NC(=O)/C=C/c3ccc(OC)cc3)cc2)s1	nt	nt	nt	i	nt	nt	nt
CC(=O)Oc1ccc(N(c2ccccc2)S(=O)(=O)c2ccc(C)cc2)cc1	i	i	i	i	-24.0	nt	i
CC(=O)Nc1nc(C)c(-c2csc(Nc3ccccn3)n2)s1	nt	nt	i	i	-20.4!	i	nt
CC(OC(=O)COc1ccccc1)C(=O)NC1CCCC1 (stereo not drawn)	i	i	i	i	-18	nt	i
Fc1cccc(Cc2c(-c3ccco3)nc3c4ccccc4ccn23)c1	i	i	i	i	-21.3	i	nt

From PubChem BioAssay
